Test results reported in ChEMBL document CHEMBL1141290, “Lipoxazolidinones A, B, and C: antibacterial 4-oxazolidinones from a marine actinomycete isolated from a Guam marine sediment” (2007).
In brackets after ≈: the same amount, converted by molar mass.

Tests used:
Format in all cases: functional
Staphylococcus aureus [1] = experiment: Antimicrobial activity against methicillin-resistant Staphylococcus aureus ATCC 43300 after 14 to 16 hrs by serial micro-broth dilution method
How it was run: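 Broth microdilution MIC following NCCLS standards, using cation-adjusted Mueller-Hinton broth in ambient air without CO2. The final inoculum was about 5 × 10^5 CFU/mL.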

Haemophilus influenzae [2] = experiment: Antimicrobial activity against Haemophilus influenzae ATCC 49766 after 14 to 16 hrs by serial micro-broth dilution method
How it was run: (§1)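 MIC by serial broth microdilution per NCCLS, in Haemophilus Test Medium. Final inoculum ~5 × 10^5 CFU/mL. Plates incubated at 35 °C for 14–16 h in a CO2 incubator.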

Escherichia coli = experiment: Antimicrobial activity against Escherichia coli ATCC 25922 after 14 to 16 hrs by serial micro-broth dilution method
How it was run: (§2)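 MIC by serial broth microdilution following NCCLS standards, in cation-adjusted Mueller-Hinton broth. Final inoculum ~5 × 10^5 CFU/mL. Plates incubated at 35 °C for 14–16 h without CO2.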

Streptococcus pneumoniae [3] = experiment: Antimicrobial activity against penicillin-sensitive Streptococcus pneumoniae ATCC 49619 after 14 to 16 hrs by serial microbroth dilution method
How it was run: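 MIC by NCCLS serial broth microdilution in cation-adjusted Mueller-Hinton broth II with lysed horse blood. Final inoculum ~5 × 10^5 CFU/mL. Incubated at 35 °C for 14–16 h in a CO2 incubator.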

Staphylococcus aureus [4] = experiment: Antimicrobial activity against methicillin-sensitive Staphylococcus aureus ATCC 29213 after 14 to 16 hrs by serial micro-broth dilution method; how it was run: as §2
Enterococcus faecalis = experiment: Antimicrobial activity against vancomycin-sensitive Enterococcus faecalis ATCC 29212 after 14 to 16 hrs by serial microbroth dilution method; how it was run: as §2
Haemophilus influenzae [5] = experiment: Antimicrobial activity against Haemophilus influenzae ATCC 49247 after 14 to 16 hrs by serial micro-broth dilution method; how it was run: as §1
[6] = tested on: Staphylococcus epidermidis; experiment: Antimicrobial activity against Staphylococcus epidermidis ATCC 700578 after 14 to 16 hrs by serial micro-broth dilution method; how it was run: as §2
[7] = tested on: Staphylococcus epidermidis; experiment: Antimicrobial activity against Staphylococcus epidermidis ATCC 700582 after 14 to 16 hrs by serial microbroth dilution method; how it was run: as §2
Streptococcus pneumoniae [8] = experiment: Antimicrobial activity against penicillin-resistant Streptococcus pneumoniae ATCC 51915 after 14 to 16 hrs by serial micro-broth dilution method
How it was run: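 Broth microdilution MIC following NCCLS standards, using cation-adjusted Mueller-Hinton broth II with lysed horse blood and incubation in a CO2 incubator. The final inoculum was about 5 × 10^5 CFU/mL.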

SMILES | MIC (Staphylococcus aureus [1]) [µg/mL] | MIC (Haemophilus influenzae [2]) [µg/mL] | MIC (Escherichia coli) [µg/mL] | MIC (Streptococcus pneumoniae [3]) [µg/mL] | MIC (Staphylococcus aureus [4]) [µg/mL] | MIC (Enterococcus faecalis) [µg/mL] | MIC (Haemophilus influenzae [5]) [µg/mL] | MIC [6] [µg/mL] | MIC [7] [µg/mL] | MIC (Streptococcus pneumoniae [8]) [µg/mL]
CCCCCCC/C(C)=C/C(=O)CC(=N)OC(CCCC)C(=O)O (stereo not given) | > 32 | > 32 | > 32 | > 32 | 24 (≈ 70.7 µM) | 32 (≈ 94.3 µM) | > 32 | – | – | –
CC(=O)NC[C@H]1CN(c2ccc(N3CCOCC3)c(F)c2)C(=O)O1 [LINEZOLID] | 1.5 (≈ 4.45 µM) | 12 (≈ 35.6 µM) | > 32 | – | – | – | 12 (≈ 35.6 µM) | 1 (≈ 2.96 µM) | 1 (≈ 2.96 µM) | –
CCCCCC/C(C)=C/C(=O)/C=C1\NC(=O)C(CCCC)O1 (stereo not given) [LIPOXAZOLIDINE C] | 3 (≈ 9.76 µM) | 5 (≈ 16.3 µM) | > 32 | 10 (≈ 32.5 µM) | 4 (≈ 13 µM) | 2 (≈ 6.51 µM) | 16 (≈ 52 µM) | – | – | –
CCCCCCC/C(C)=C/C(=O)/C=C1\NC(=O)C(CCCC)O1 (stereo not given) [LIPOXAZOLIDINONE A] | 1 (≈ 3.11 µM) | 12 (≈ 37.3 µM) | > 32 | 2.6 (≈ 8.09 µM) | 0.9 (≈ 2.8 µM) | 1 (≈ 3.11 µM) | 12 (≈ 37.3 µM) | 0.5 (≈ 1.56 µM) | 0.5 (≈ 1.56 µM) | 4.7 (≈ 14.6 µM)
CCCCCCC/C(C)=C/C(=O)/C=C1\NC(=O)C(CCCCC)O1 (stereo not given) [LIPOXAZOLIDINONE B] | 1.5 (≈ 4.47 µM) | 16 (≈ 47.7 µM) | > 32 | 8 (≈ 23.8 µM) | 6 (≈ 17.9 µM) | 3 (≈ 8.94 µM) | 12 (≈ 35.8 µM) | 1.3 (≈ 3.87 µM) | 0.8 (≈ 2.38 µM) | 6 (≈ 17.9 µM)
